# ATG4B inh: inhibitors of human ATG4B cysteine protease; hit rate 0.51% among 340,000; ATG4B cleavage of LC3-PLA2, NBD-HPC fluorescence, 1 h; inhibition, % at 8.33 µM; AID 504462; Q9Y4P1; in the data active = inhibition above about 40%
# UCH37 inh: blocks the human deubiquitinase UCH37; purified proteasome/UCH37, Ub-AMC cleavage fluorescence; Q9Y5K5; inhibition, % (test concentration not listed); hit rate 0.33% among 330,000;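 active = mean inhibition over replicate wells above about 20%, limit read from the data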;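 also: 0% = compound-free wells with enzyme and 100% = wells lacking proteasome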
# Target sequence (Q9Y5K5 whole entry, looked up): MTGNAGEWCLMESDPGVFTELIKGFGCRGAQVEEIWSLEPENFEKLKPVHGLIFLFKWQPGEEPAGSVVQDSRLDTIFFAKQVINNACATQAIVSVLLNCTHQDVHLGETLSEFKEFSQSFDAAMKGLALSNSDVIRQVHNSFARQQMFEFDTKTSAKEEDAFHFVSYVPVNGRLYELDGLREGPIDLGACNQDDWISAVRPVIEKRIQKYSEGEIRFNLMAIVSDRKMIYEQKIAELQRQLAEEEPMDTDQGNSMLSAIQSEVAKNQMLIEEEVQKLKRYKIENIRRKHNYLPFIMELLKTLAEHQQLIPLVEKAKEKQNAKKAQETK
#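 Assay system: Proteasome-bound UCH37. Buffer or medium: pH 7.4 Tris-HCl (50 mM) with ovalbumin, ATP-MgCl2, DTT. Incubation: 30 min preincubation with enzyme, 25 min cleavage at room temperature. Measured by: fluorescence, ex 355 nm, em 460 nm. Read-out basis: percent inhibition. Control set: wells without proteasome as full block, compound-free enzyme plus substrate as uninhibited.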
# NadD block: blocks S. aureus nicotinate mononucleotide adenylyltransferase. purified NadD enzyme, colorimetric absorbance read-out. inhibition, % at 20 µM. hit rate 0.78% among 360,000; in the data active = inhibition above about 26%
# SENP1 FRET inh: inhibitors of human SENP1 SUMO protease catalytic domain; Q9P0U3; recombinant SENP1 catalytic domain, CyPet-SUMO1-YPet FRET cleavage; inhibition, % at 10 µM; hit rate 0.21% among 360,000; AID 624204;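 active = inhibition at least 30% at 10 µM, raw YFP signal under a set limit, fluorescence ratio 0.5 to 1.5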;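 also: 0% = enzyme with DMSO and 100% = no enzyme wells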
#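 Assay system – human recombinant His6-tagged SENP1 catalytic domain enzyme · Input – SENP1 enzyme, 20 pM final · Buffer or medium – Tris pH 8 buffer plus EDTA, NaCl, BME, BSA, NP40, catalase · Schedule – 50 min reaction at room temperature · Technique – FRET read of cyan and yellow fluorescence · Control set – no-enzyme wells low, DMSO-plus-enzyme wells high control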
# NR3A LBD binder: NR3A (human) ligand-binding domain modulation. NR3A LBD differential scanning fluorimetry, Tm shift; 0% = protein alone, 100% = glycine-bound protein. Tm shift relative to glycine control, % at 25 µM. hit rate 2.5% among 340,000;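 active = melting temperature shift of at least 10% of the positive control shift, at one fixed dose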
# ATG4B confirm: confirmation of human ATG4B inhibitors; shares compounds with ATG4B inh; ATG4B protease fluorescent substrate cleavage assay; hit rate 92% among 320; inhibition, % at 8.33 µM; in the data active = inhibition above about 39%
# PLA2 ctr: PLA2 (human) inhibition in ATG4B counter-screen; AID 588402; purified PLA2, NBD-C6-HPC fluorescence, 45 min; hit rate 66% among 1,600; inhibition, % at 8.33 µM; shares compounds with ATG4B inh; in the data active = inhibition above about 50%
# Target sequence (P04054 whole entry, looked up): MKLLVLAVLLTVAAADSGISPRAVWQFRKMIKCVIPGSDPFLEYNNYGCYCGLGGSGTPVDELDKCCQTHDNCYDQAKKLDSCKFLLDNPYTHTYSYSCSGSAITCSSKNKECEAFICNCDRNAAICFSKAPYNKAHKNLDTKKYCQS
# The depositor's hits bear a star; / = no result shown. Sampled rows, rich in hits. Any-hit rate of the full collection: about 3.6%.
SMILES,ATG4B inh,UCH37 inh,NadD block,SENP1 FRET inh,NR3A LBD binder,PLA2 ctr,others
CC(=NNC(=O)CN1CCN(S(=O)(=O)c2ccc(Br)cc2)CC1)c1ccncc1,/,2,/,/,/,/,
Cc1ccc(NC(=S)NNC(=O)c2cccc([N+](=O)[O-])c2)cc1Cl,77*,1,7,1,12*,78*,
CCOc1cc(C=NNC(=O)CSc2nncn2C)ccc1OCc1ccccc1,/,6,/,/,/,/,
Cc1nc2c(-c3ccccc3)c(C)[nH]n2c(=O)c1Cc1ccccc1,-5,1,3,2,-5,/,
Cc1ccc2nc(C)c(C(=O)NN=Cc3ccco3)cc2c1,/,6,/,/,/,/,
CC1(C)CCCN(C(=O)c2ccc3c(c2NCCO)C(=O)c2ccccc2C3=O)C1,68*,/,-13,2,-5,63*,
N#Cc1c(NC(=S)NC(=O)C2CCCC2)sc2c1CCCCC2,74*,/,14,-4,9,-11,
COC(=O)C1=C(C)N=c2sc(=Cc3cccs3)c(=O)n2C1c1ccc(F)cc1 (configuration not stated),/,6,/,/,/,/,
O=C(CSc1nc2c(c(=O)n1-c1ccc(Br)cc1)SCC2)NCc1ccco1,14,3,2,0,-9,/,
Cc1cc(N/N=C/c2ccccc2)nc(NCc2ccccc2)n1,69*,/,2,3,9,76*,
O=C(/C=C/c1ccc(OCCCF)cc1)NCc1cccc(Cl)c1,45*,4,1,2,-11,49,
Cc1cc(O)c(C(C)C)cc1NC(=O)Nc1ccc([N+](=O)[O-])cc1,2,7,-5,2,-3,/,
Cc1ncc(CC(=O)n2cc(C(=O)c3cc(F)ccc3O)cn2)s1,41*,-72,-2,-6,1,50*,
CCN(CC(=O)N1CCc2ccccc2C1)S(=O)(=O)c1ccc2ccccc2c1,46*,1,-4,0,1,41,ATG4B confirm=66*
COc1ccc(/C=C2/Sc3ccc(C(=O)N4CCc5ccccc5C4)cc3NC2=O)cc1,69*,3,15,2,-1,82*,
N#Cc1c(NC(=O)C2CC(c3c(F)cccc3Cl)=NO2)sc2c1CCC2 (configuration not stated),59*,4,-5,-1,-9,53*,
COc1ccc(CCN2C(=S)N(C)C(=O)C2CC(=O)Nc2ccc(OC)cc2)cc1 (configuration not stated),29,-2,-16,1,-4,/,
O=C(c1cc(-c2ccccc2)on1)N1CCc2ccccc2C1,41*,0,-5,0,0,52*,
O=S(=O)(Nc1cc(S(=O)(=O)N2CCCC2)ccc1O)c1ccc(Cl)s1,-6,-1,2,0,-6,/,
O=C(Nc1ccc2[nH]ccc2c1)c1cccs1,-7,2,-7,2,6,/,
CC(C)C[C@@H](CN)NC(=O)c1nc[nH]c1C(=O)N[C@@H](Cc1c[nH]c2ccccc12)C(=O)CNC[C@H](C)NC(=O)c1nc[nH]c1C(=O)N[C@@H](C)C(=O)O,-5,/,17,-7,3,/,
Cc1nc(NC(=O)c2ccccc2)sc1-c1csc(NCc2ccco2)n1,41*,-23,47*,5,0,67*,
C[C@@]12CCC=C[C@H]1[C@H](c1ccc3ccccc3c1Br)N(Cc1ccccc1)C2=O,50*,1,6,0,2,76*,
Cc1ccc(OCc2ccc(C(=O)Nc3c(C)nn(Cc4c(F)c(F)c(F)c(F)c4F)c3C)o2)c([N+](=O)[O-])c1,67*,4,-4,0,-15,76*,
S=C(NCc1ccccc1)Nc1cccc(Cl)c1,50*,1,-2,1,-8,43,ATG4B confirm=59*
SMILES,ATG4B inh,UCH37 inh,NadD block,SENP1 FRET inh,NR3A LBD binder,PLA2 ctr,others
COC(=O)C1CC(=NNS(=O)(=O)c2ccc(C)cc2)c2sccc2C1 (configuration not stated),/,7,/,/,/,/,
Cc1ccc(S(=O)(=O)c2cc3cc(Br)ccc3oc2=O)cc1,5,5,0,-25,7,/,
COc1ccc(C(=O)C(C#N)=NNc2ccccc2[N+](=O)[O-])cc1,/,6,/,/,/,/,
O=C(CN1CCN(Cc2ccc(Cl)cc2)CC1)NN=Cc1c[nH]c2ccccc12,/,8,/,/,/,/,
Cc1cc(OC(=O)c2cccs2)ccc1C(C)C,42*,5,-1,4,3,47,ATG4B confirm=49*
C=CC[C@H](CC(=O)NCCO)C(=O)N[C@@H](COC(=O)[C@@H](CC=C)CC(=O)OC(C)(C)C)Cc1c[nH]c2ccccc12,-3,-1,-8,3,0,/,
C#CCOc1c(Br)cc(C=NO)cc1OCC,/,5,/,/,/,/,
Cc1ccc2c(c1)c1c(n2C)C(C(N)=O)CCC1 (configuration not stated),62*,3,1,4,-1,69*,
CCNc1ccc(C(=O)OCC(=O)N(Cc2ccccc2)C(C)(C)C)cc1[N+](=O)[O-],43*,3,0,3,-1,10,
N#Cc1ccc(OCc2nnc(SCC(=O)c3ccccc3)n2-c2ccccc2)cc1,46*,2,0,1,7,57*,
CC(=NNS(C)(=O)=O)c1ccc(C)cc1,/,2,/,/,/,/,
O=C(CCCn1c(=S)[nH]c2cc3c(cc2c1=O)OCO3)N1CCN(c2ccc(F)cc2)CC1,56*,4,22,2,1,48,ATG4B confirm=59*
Cc1ccc(C=NNC(=O)Cc2ccc(O)cc2)s1,/,4,/,/,/,/,
CC1(C)Cc2c(cnn2-c2ccccc2)-c2c1c1ccccc1n2CC(O)CBr (configuration not stated),48*,-163,4,-16,-6,57*,
CC1(C)S/C(=N/N=Cc2ccco2)NC1=O,/,13,/,/,/,/,
CCc1ccccc1NC(=S)/N=C(\N)Nc1nc(C)c2cc(C)ccc2n1,80*,/,11,-3,7,82*,
CC(C#N)Sc1ncnc2sc3c(c12)CCC3 (configuration not stated),49*,0,-1,-2,-3,48,
COc1ccc(NC(=O)CC(C)c2ccccc2)c([N+](=O)[O-])c1 (configuration not stated),42*,/,-1,-1,0,1,
COc1ccc(C(=O)Nc2cc(C(=O)c3ccccc3)c(C)oc2=O)cc1,44*,2,-5,2,2,38,ATG4B confirm=69*
Cc1ccccc1C(=O)NC(=S)Nc1ccc(Cc2ccncc2)cc1,46*,0,5,3,0,49,
Fc1ccc(NCc2ccccc2F)cc1Cl,41*,2,0,1,-6,29,ATG4B confirm=69*

# Compound activity from PubChem.
